# m5-HT2A agonist: mouse HTR2A agonism via beta-arrestin recruitment; P35363; CHO-K1 mHTR2A beta-arrestin complementation, luminescence; percent of 30 µM serotonin response; activation, % at 7.6 µM; 360,000 tested, 0.66% active; AID 624169;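 active = activation above a run cutoff, the mean activation of all tested compounds plus 3 SD, cut at about 14% in these data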;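 also: 0% = plate median of compound wells and 100% = 30 µM serotonin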
# CXCR6 block: blocks human CXCR6 beta-arrestin recruitment; inhibition, % at 20 µM; CHO-K1 PathHunter CXCR6 beta-arrestin, luminescence; 360,000 tested, 0.36% active; O00574; in the data active = inhibition above about 34%, passing the limit was not always enough;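 also: antagonist mode with CXCL16 agonist at 10 nM final; 0% = 10 nM CXCL16 with DMSO and 100% = unstimulated wells without agonist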
# APJ agonist: activates the human apelin receptor APJ; P35414; CHO-K1 APJ PathHunter beta-arrestin, luminescence; 0% DMSO wells, 100% apelin; activation, % at 20 µM; 330,000 tested, 0.11% active; AID 2520;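 active = activation more than six SD over the plate average, tested at 20 µM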;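 also: 0% = DMSO alone and 100% = apelin-13 at 10 nM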
#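 Incubation: overnight seeding, 90 min compound at 25 °C, 1 h detection; test system: PathHunter CHO-K1 APJ (AGTRL-1) beta-arrestin reporter cells; amount: 1000 cells/well; doses: one dose, 20 µM compound, 1% DMSO; measured by: beta-gal luminescence; measure: agonist-driven arrestin binding to APJ; benchmarks: negative DMSO alone, positive Apelin-13 at 10 nM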
# CCR6 antagonist: antagonists of human CCR6 receptor; inhibition, % at 20 µM; CHO-K1 CCR6 PathHunter beta-arrestin, luminescence, CCL20-stimulated; AID 493098; P51684; 340,000 tested, 0.49% active;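 active = compounds whose inhibition of the agonist-driven luminescence signal at 20 µM reaches about 50%, limit read from the data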;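 also: cells stimulated with CCL20 at 14 nM final; plate controls were DMSO with CCL20 for no effect and DMSO without agonist for full effect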
# Target sequence (P51684 whole entry, looked up): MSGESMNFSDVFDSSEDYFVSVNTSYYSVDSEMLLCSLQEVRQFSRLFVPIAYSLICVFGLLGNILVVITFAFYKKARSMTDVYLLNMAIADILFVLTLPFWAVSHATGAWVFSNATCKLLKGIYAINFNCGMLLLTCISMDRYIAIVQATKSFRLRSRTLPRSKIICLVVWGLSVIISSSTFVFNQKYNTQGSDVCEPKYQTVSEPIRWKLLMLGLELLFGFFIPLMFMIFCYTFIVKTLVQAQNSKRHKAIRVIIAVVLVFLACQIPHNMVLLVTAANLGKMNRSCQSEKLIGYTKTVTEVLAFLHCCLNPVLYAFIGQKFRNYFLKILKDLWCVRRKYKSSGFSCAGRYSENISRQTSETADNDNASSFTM
# APJ antag: APJ receptor antagonism; P35414; CHO-K1 APJ beta-arrestin complementation, luminescence; inhibition, % at 20 µM; 330,000 tested, 0.32% active;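 active = inhibition above about 40% at 20 µM, limit read from the data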;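 also: cells challenged with 10 nM apelin-13 agonist together with compound; plate controls were apelin-13 plus DMSO wells for no effect and DMSO wells lacking apelin-13 for full effect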
# EBI2 block: EBI2 (human) antagonism | P32249 | EBI2 beta-arrestin recruitment, luminescence, 7a,25-OHC stimulated | inhibition, % at 5 µM | 360,000 tested, 0.81% active; in the data active = inhibition above about 38%;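 also: enzyme fragment complementation signal reports receptor beta-arrestin coupling in cells; 0% = agonist plus DMSO wells and 100% = wells without agonist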
# EBI2 antag conf: EBI2 (human) antagonism, single concentration confirmation | shares compounds with EBI2 block | EBI2 beta-arrestin luminescence, 7a,25-OHC antagonism | inhibition, % at 5 µM | 2,400 tested, 29% active;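 active = inhibition of at least 50%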
# EBI2 agonist: EBI2 agonism counter-screen; shares compounds with EBI2 block; EBI2-expressing cells, agonist mode, luminescence, 60 min; 0% vehicle, 100% 7α,25-dihydroxycholesterol control; activation, % at 5 µM; 2,400 tested, under 10 active;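 active = activation of at least 50%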
# bGal cs: beta-galactosidase inhibition counter-screen | shares compounds with EBI2 block | purified beta-galactosidase, luminescent Galacton Star, 15 min | inhibition, % at 5 µM | 2,400 tested, 1% active;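 active = replicate-average signal at least 3 plate SD below neutral wells, shown as high inhibition, flagging enzyme-inhibiting false positives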;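 also: 0% = DMSO wells with enzyme and 100% = wells lacking enzyme; higher means stronger loss of beta-gal luminescence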
# Starred values were filed as active, the others as inactive; nt = no result shown. Shown are actives, neighbours in structure and some others; about 2.1% of the full set was active somewhere.
SMILES,m5-HT2A agonist,CXCR6 block,APJ agonist,CCR6 antagonist,APJ antag,EBI2 block,EBI2 antag conf,EBI2 agonist,bGal cs
CN(C)c1ccc(C(=O)c2ccccc2C(=O)O)cc1[N+](=O)[O-],8,2,-2,3,-10,6,nt,nt,nt
Cc1cccc(C(=O)N2CCN(Cc3nc4sc5c(c4c(=O)[nH]3)CCCC5)CC2)c1,4,-3,-3,5,-3,7,nt,nt,nt
O=C(NCCN1CCC(n2c(=O)[nH]c3ccccc32)CC1)c1ccc(Cl)cc1Cl,-2,-1,nt,nt,nt,-4,nt,nt,nt
CCCc1nc(SCC(=O)NNC(=O)C2CCCCC2)c2ccccc2n1,-2,-2,-2,-10,7,-6,nt,nt,nt
Cc1ccnc(NC(=O)c2ccc(NC(=O)CC3SC(N4CCCC4)=NC3=O)cc2)c1 (stereo unspecified),11,3,0,4,7,-8,nt,nt,nt
COc1ccccc1-c1nc(COc2ccc(Cl)cc2Cl)no1,-1,-4,0,9,2,5,nt,nt,nt
O=C(CCC(=O)Nc1ccccc1Cl)NNC(=O)COc1ccc([N+](=O)[O-])cc1,10,-4,-5,10,4,-6,nt,nt,nt
CC(C)c1ccc(Nc2ncc3c(n2)CCN(C(=O)Nc2ccc(F)c(Cl)c2)C3)cc1,0,-12,nt,nt,nt,52*,20,1,3
COCCOc1ccc(C(F)(F)F)cc1NC(=O)COC(=O)Cc1c[nH]c2ccccc12,4,-2,2,11,0,82*,34,1,4
CNC1(C)[C@H]2CC[C@H](C2)C1(C)C (stereo partly specified),-4,3,-2,2,3,-3,nt,nt,nt
CC(C)C[C@@H](CN1CCC[C@@H]1CN1C(=S)NC[C@@H]1Cc1ccccc1)N1C[C@H](Cc2ccc(O)cc2)N(CCc2ccccc2)C1=S,-4,-1,nt,nt,nt,37*,5,1,7
CCOC(=O)[C@H]1[C@H]2COc3ccc(C)cc3[C@@H]2N2C(=O)[C@@H](CO)NC(=O)[C@@]12C,5,-2,-3,8,-8,-14,nt,nt,nt
COC(=O)c1ccc(Oc2ccc(C(F)(F)F)cn2)cc1,0,4,-4,6,5,44*,38,2,1
CC(NC(=O)CN(c1cccc(C(F)(F)F)c1)S(=O)(=O)c1ccc(Cl)c([N+](=O)[O-])c1)c1ccccc1 (stereo unspecified),-2,-7,0,-25,-24,48*,40,-1,-11
COC(=O)/C=C1\SC(=Nc2ccccc2)NC1=O,-2,8,-2,11,15,52*,59*,-1,-12
Cc1ccc(CNC(=O)c2ccc(S(=O)(=O)N3CCCCC3)cc2)cc1,-3,-2,4,7,6,64*,27,2,2
O=C(c1ccco1)N1CCc2[nH]nc(-c3ccc(Cl)cc3)c2C1,-3,7,-2,6,3,41*,25,0,7
COc1cc(C(=O)N2CCN(C(=O)c3cc(-c4ccc(Br)cc4)n[nH]3)CC2)cc(OC)c1OC,-1,2,-1,4,-51,52*,10,-1,-13
COc1cc(/C=C/C(=O)c2ccc(Cl)s2)cc(OC)c1O,-6,37,-2,48,31,45*,33,-2,4
Cc1ccc(CNC(=O)c2ccc(-n3cccc3)cc2)cc1,0,-2,nt,14,nt,47*,3,-1,-11
O=C(CS)Nc1ccc2ccccc2c1,11,-6,nt,8,nt,40*,26,0,3
COc1ccc(C(=O)NC(=S)Nc2cc3oc4ccccc4c3cc2OC)cc1,4,-12,12,1,0,48*,36,0,8
COCc1[nH]nc2c1C(c1ccsc1)C(C#N)=C(N)O2 (stereo unspecified),-2,2,-1,0,0,-38,nt,nt,nt
COc1ccc2cc(C#CC3=CC(=O)C[C@H](c4ccc(F)cc4)C3)ccc2c1,-1,-6,nt,nt,nt,-2,nt,nt,nt
CC(C)(C)S(=O)N1Cc2cc(C(=O)NCc3ccc4c(c3)OCO4)nc(-c3cccc(-c4ccncc4)c3)c2[C@H]1CCO (stereo partly specified),7,0,nt,nt,nt,-9,nt,nt,nt
SMILES,m5-HT2A agonist,CXCR6 block,APJ agonist,CCR6 antagonist,APJ antag,EBI2 block,EBI2 antag conf,EBI2 agonist,bGal cs
COc1ccc(S(=O)(=O)N2CCN(C(=S)NCCc3ccccc3)CC2)cc1,-3,-4,13,7,-44,12,nt,nt,nt
O=C(NC(c1ccc(F)cc1)c1ccc2ccccc2n1)C1CCN(CCOc2ccc(F)cc2)CC1 (stereo unspecified),-3,12,nt,nt,nt,39,nt,nt,nt
CCCNC(=O)c1cc2c(c(-c3cccc(-c4ccccc4F)c3)n1)[C@@H](CCO)N(C(=O)CC1CC1)C2,-3,6,nt,nt,nt,19,nt,nt,nt
COc1ccccc1-c1ccc2c(c1)O[C@@H](CN(C)C(=O)Nc1cccc(F)c1)[C@H](C)CN([C@H](C)CO)S2(=O)=O,0,-14,nt,nt,nt,44*,2,2,2
CCCCN(C(=O)C1CC(=O)N(CCc2ccc(OC)c(OC)c2)C1)c1c(N)n(CCCC)c(=O)[nH]c1=O (stereo unspecified),-5,0,-9,-1,7,3,nt,nt,nt
O=C(O)CN(CCc1ccccc1)S(=O)(=O)c1ccccc1,1,2,-4,4,-16,-3,nt,nt,nt
Cc1ccc(/C=C/C(=O)N2CCCC(C)C2)cc1 (stereo unspecified),-3,10,-4,6,6,67*,42,0,11
COc1ccc(C=CC(=O)c2ccc(OC)c(OC)c2)cc1O,6,4,nt,nt,nt,4,nt,nt,nt
CCN(CC)CCCNC(=S)N(Cc1cccnc1)Cc1cc2cc(C)ccc2[nH]c1=O,1,4,2,14,-3,9,nt,nt,nt
CCCNC(=O)C1(C)CCN1C(=O)Cc1ccc(C(C)(C)C)cc1 (stereo unspecified),-8,-3,nt,nt,nt,8,nt,nt,nt
CC(C)N=C1NN=C(c2ccc(Cl)c(Cl)c2)CS1,0,10,-4,16,-28,-3,nt,nt,nt
Cc1cccc2c1N(CCOc1ccc(C(C)(C)C)cc1)C(=O)C2=O,-2,26,2,35,12,7,nt,nt,nt
CC(NC(=O)CCCOc1ccc(Cl)cc1)c1ccccc1 (stereo unspecified),-9,-10,5,5,0,44*,10,-1,-11

# Assay outcomes (PubChem)
